Experimental data taken from ChEMBL document CHEMBL1129414, “Synthesis and cytotoxic and antitumor activity of esters in the 1,2-dihydroxy-1,2-dihydroacronycine series” (J Med Chem, 1996).

Experiments:
[1] = tested on: MC-38; test: Compound was tested for antitumor activity against colon 38 adenocarcinoma cells at the dose of 6.25 mg/kg ip.; type: functional, Mus musculus
[2] = tested on: L1210; test: Compound was tested in vitro for cytotoxicity on L1210 leukemic cells by using MTT assay.; type: functional, cell-based; conditions: Mus musculus
How it was run: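 L1210 cells were grown in RPMI 1640 with 10% fetal calf serum, 2 mM L-glutamine and 10 mM HEPES (pH 7.4). Cells were exposed for 48 h to nine serial drug dilutions in triplicate, and viability was read by MTT. IC50 is the concentration halving optical density versus untreated controls, given as mean ± SEM of at least 3 independent experiments.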

[3] = tested on: P388; test: Compound was tested for antitumor activity against P388 leukemia cells at the dose of 12.5 mg/kg ip.; conditions: Mus musculus
[4] = tested on: P388; test: Compound was tested for antitumor activity against P388 leukemia cells at the dose of 25 mg/kg ip.; type: functional, Mus musculus
[5] = tested on: MC-38; test: Compound was tested for antitumor activity against colon 38 adenocarcinoma cells at the dose of 12.5 mg/kg ip.; type: functional, Mus musculus
[6] = tested on: P388; test: Compound was tested for antitumor activity against P388 leukemia cells at the dose of 25 mg/kg iv.; type: functional, Mus musculus
[7] = tested on: P388; test: Compound was tested for antitumor activity against P388 leukemia cells at the dose of 12.5 mg/kg ip.; type: functional, Mus musculus
[8] = tested on: MC-38; test: Compound was tested for antitumor activity against colon 38 adenocarcinoma cells at the dose of 200 mg/kg ip.; type: functional, Mus musculus
[9] = tested on: P388; test: Compound was tested for antitumor activity against P388 leukemia cells at the dose of 200 mg/kg ip.; type: functional, Mus musculus
[10] = tested on: P388; test: Compound was tested for antitumor activity against P388 leukemia cells at the dose of 50 mg/kg ip.; type: functional, Mus musculus

**Q.** COc1cc2c(c3c1c(=O)c1ccccc1n3C)[C@H]1OC(=O)O[C@H]1C(C)(C)O2 was tested. Which Activity [1] did it give?
**A.** 68%

**Q.** And the IC50 [2]?
**A.** 0.32 µM

**Q.** What about the Activity [3] of the same compound?
**A.** 202%

**Q.** Which IC50 [2] does the source give for Cn1c2ccccc2c(=O)c2ccc3c(c21)[C@H]1OC(=O)O[C@H]1C(C)(C)O3 here?
**A.** > 50 µM

**Q.** For COc1cc2c(c3c1c(=O)c1ccccc1n3C)[C@@H](OC(C)=O)[C@@H](OC(C)=O)C(C)(C)O2, which Activity [4] is on record?
**A.** 289%

**Q.** And the IC50 [2]?
**A.** 5.8 µM

**Q.** What about the Activity [5] of the same compound?
**A.** 0%

**Q.** What about the Activity [6] of the same compound?
**A.** 220%

**Q.** COc1cc2c(c3c1c(=O)c1ccccc1n3C)[C@@H](O)[C@@H](O)C(C)(C)O2 was tested. Which IC50 [2] did it give?
**A.** 80.6 µM

**Q.** What does the source list for COc1cc2c(c3c1c(=O)c1ccccc1n3C)[C@@H](O)[C@@H](OC(=O)c1ccccc1)C(C)(C)O2?
**A.** Activity [1]: 18%; Activity [7]: 258%; IC50 [2]: 7.1 µM

**Q.** What does the source list for COc1cc2c(c3c1c(=O)c1ccccc1n3C)C=CC(C)(C)O2 [ACRONINE]?
**A.** Activity [8]: 4%; IC50 [2]: 24.1 µM; Activity [9]: 125%

**Q.** For CC(=O)O[C@@H]1c2c(ccc3c(=O)c4ccccc4n(C)c23)OC(C)(C)[C@@H]1OC(C)=O, which IC50 [2] is on record?
**A.** > 50 µM

**Q.** For Cn1c2ccccc2c(=O)c2ccc3c(c21)C=CC(C)(C)O3, which IC50 [2] is on record?
**A.** 29.7 µM

**Q.** Which results are given for COc1cc2c(c3c1c(=O)c1ccccc1n3C)[C@@H](OC(C)=O)[C@@H](OC(=O)c1ccccc1)C(C)(C)O2?
**A.** Activity [10]: 201%; IC50 [2]: 5 µM; Activity [5]: 13%

**Q.** Cn1c2ccccc2c(=O)c2ccc3c(c21)[C@@H](O)[C@@H](O)C(C)(C)O3 was tested. Which IC50 [2] did it give?
**A.** > 50 µM

**Q.** COc1cc2c(c3c1c(=O)c1ccccc1n3C)CCC(C)(C)O2 [DIHYDROACRONYCINE] was tested. Which IC50 [2] did it give?
**A.** 34.3 µM

**Q.** Which IC50 [2] does the source give for COc1cc2c(c3c1c(=O)c1ccccc1n3C)[C@@H](O)[C@@H](OC(C)=O)C(C)(C)O2 here?
**A.** 8.9 µM
